pIC50: −log10 of the molar value. Calls of active or inactive are those of the source. The calls are words filed in the database; no cut-off is given here.
Columns and labels:
[1] = molecular target: Activated CDC42 kinase 1 (Homo sapiens, UniProt Q07912); conditions: 1 uM
[2] = Half life in cynomolgus monkey at 10 mg/kg, po; type: ADME, organism-based, Macaca fascicularis; set-up: dose 10 mg/kg, route oral; conditions: in vivo
Summary of the method: (§1)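 Dog and monkey PK. IV 0.5 mL/kg in 40% HPβCD via the saphenous vein. Oral dosing was 1 mL/kg by gavage in dogs and 2 mL/kg by nasogastric tube in monkeys, after an overnight fast. Serial femoral-vein blood was taken into heparin over 24 h. Plasma was acetonitrile-precipitated and analysed by LC-MS/MS. Parameters were noncompartmental, n = 3, mean ± SEM.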

[3] = Drug level in SCID mouse tumor xenografted with human KARPAS299 cells expressing NPM-ALK at 30 mg/kg, po after 24 hrs by LC-MS/MS analysis; type: ADME, organism-based, Neoplasm, KARPAS-299; set-up: dose 30 mg/kg, route oral; conditions: read-out: Drug uptake
[4] = test system: NB1643; assay: Antitumor activity against human NB1643 cells expressing ALK mutant F1174L assessed as growth inhibition administered as po bid; type: functional, organism-based
[5] = Tmax in CD-1 mouse at 10 mg/kg, po; type: ADME, organism-based; set-up: dose 10 mg/kg, route oral; conditions: in vivo
Summary of the method: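 Mouse oral PK: overnight fast, gavage of 100 μL in 100% PEG400; trunk blood from three mice per time point over 6 h; plasma acetonitrile-precipitated and analysed by LCMS/MS, noncompartmental parameters.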

[6] = AUC (0 to 12 hrs) in rat 100 mg/kg, po; type: ADME, organism-based; set-up: time < 12 hr, dose 100 mg/kg, route oral; conditions: plasma
Summary of the method: (§2)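 Rat oral dose escalation at 10, 30, 55 and 100 mg/kg. Gavage at 5 mL/kg in 40% HPβCD after an overnight fast. Serial tail-vein blood was drawn into heparinized tubes. Plasma was protein-precipitated with acetonitrile and assayed by LC-MS/MS. Cmax and AUC0–12 were derived noncompartmentally; n = 2 at 10 mg/kg.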

[7] = molecular target: Ribosomal protein S6 kinase alpha-1 (Homo sapiens, UniProt Q15418); assay: Inhibition of human Rsk1
Sequence of Ribosomal protein S6 kinase alpha-1 (Q15418 whole entry): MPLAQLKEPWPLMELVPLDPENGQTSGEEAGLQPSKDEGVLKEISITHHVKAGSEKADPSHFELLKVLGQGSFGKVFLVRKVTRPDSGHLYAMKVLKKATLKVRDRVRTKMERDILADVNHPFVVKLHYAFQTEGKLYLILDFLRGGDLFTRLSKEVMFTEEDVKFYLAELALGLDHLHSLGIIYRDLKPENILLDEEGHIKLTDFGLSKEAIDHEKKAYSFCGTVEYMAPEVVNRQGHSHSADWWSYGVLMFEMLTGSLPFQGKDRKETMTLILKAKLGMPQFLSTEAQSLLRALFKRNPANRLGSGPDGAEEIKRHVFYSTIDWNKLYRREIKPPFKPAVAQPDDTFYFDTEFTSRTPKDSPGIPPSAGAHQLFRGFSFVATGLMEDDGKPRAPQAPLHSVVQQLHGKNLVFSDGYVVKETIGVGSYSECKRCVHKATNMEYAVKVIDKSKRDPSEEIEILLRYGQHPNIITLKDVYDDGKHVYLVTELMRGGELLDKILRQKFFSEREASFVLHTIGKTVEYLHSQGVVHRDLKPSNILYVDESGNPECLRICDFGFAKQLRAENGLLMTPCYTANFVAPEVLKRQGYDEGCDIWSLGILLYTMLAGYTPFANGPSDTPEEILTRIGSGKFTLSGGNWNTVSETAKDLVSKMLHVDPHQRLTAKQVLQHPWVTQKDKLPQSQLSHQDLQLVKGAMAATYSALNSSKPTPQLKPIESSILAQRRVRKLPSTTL
Summary of the method: (§3)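 Millipore KinaseProfiler activity assays on a 259-kinase panel; kinases inhibited by ≥90% at 1 μM then taken to full IC50 determination.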

[8] = Drug level in SCID mouse tumor xenografted with human KARPAS299 cells expressing NPM-ALK at 30 mg/kg, po after 6 hrs by LC-MS/MS analysis; type: ADME, organism-based, Neoplasm, KARPAS-299; set-up: dose 30 mg/kg, route oral; conditions: read-out: Drug uptake
[9] = molecular target: Mitogen-activated protein kinase 8 (Homo sapiens, UniProt P45983); assay: Inhibition of human JNK1alpha1
Summary of the method: as §3

[10] = molecular target: Receptor-type tyrosine-protein kinase FLT3 (Homo sapiens, UniProt P36888); assay: Inhibition of human Flt3
Sequence of Receptor-type tyrosine-protein kinase FLT3 (P36888 whole entry): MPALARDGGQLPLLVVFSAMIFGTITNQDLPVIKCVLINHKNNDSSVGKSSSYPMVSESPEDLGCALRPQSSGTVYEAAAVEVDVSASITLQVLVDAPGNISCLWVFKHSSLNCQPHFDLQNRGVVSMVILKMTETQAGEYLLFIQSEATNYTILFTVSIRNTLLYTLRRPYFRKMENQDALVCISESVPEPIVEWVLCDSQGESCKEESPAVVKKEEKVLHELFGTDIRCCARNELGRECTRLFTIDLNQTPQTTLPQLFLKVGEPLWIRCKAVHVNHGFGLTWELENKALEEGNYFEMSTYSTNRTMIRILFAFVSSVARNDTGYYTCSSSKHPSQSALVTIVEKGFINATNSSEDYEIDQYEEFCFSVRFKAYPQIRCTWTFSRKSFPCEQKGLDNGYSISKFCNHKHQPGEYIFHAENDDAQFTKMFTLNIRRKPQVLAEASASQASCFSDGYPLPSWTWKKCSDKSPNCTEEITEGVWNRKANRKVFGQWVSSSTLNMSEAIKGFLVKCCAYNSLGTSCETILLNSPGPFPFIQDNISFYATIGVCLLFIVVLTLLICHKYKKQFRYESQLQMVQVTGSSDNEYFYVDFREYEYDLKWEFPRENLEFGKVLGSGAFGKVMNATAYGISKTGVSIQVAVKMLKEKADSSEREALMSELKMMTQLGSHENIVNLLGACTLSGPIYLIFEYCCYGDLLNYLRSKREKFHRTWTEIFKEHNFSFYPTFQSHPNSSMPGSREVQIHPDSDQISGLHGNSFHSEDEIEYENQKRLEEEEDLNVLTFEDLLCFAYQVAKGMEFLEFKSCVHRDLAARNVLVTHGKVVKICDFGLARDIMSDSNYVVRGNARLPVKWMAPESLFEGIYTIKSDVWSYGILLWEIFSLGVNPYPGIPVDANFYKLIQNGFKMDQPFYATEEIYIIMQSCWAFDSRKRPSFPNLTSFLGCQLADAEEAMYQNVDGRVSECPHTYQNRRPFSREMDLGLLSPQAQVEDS
Summary of the method: as §3

[11] = Drug level in SCID mouse tumor xenografted with human KARPAS299 cells expressing NPM-ALK at 30 mg/kg, po after 12 hrs by LC-MS/MS analysis; type: ADME, organism-based, Neoplasm, KARPAS-299; set-up: dose 30 mg/kg, route oral; conditions: read-out: Drug uptake
[12] = test system: SH-SY5Y; assay: Antitumor activity against human SH-SY5Y cells expressing ALK mutant R1275Q assessed as growth inhibition administered as po bid; type: functional, organism-based
[13] = AUC in Beagle dog at 10 mg/kg, po; type: ADME, organism-based, Canis lupus familiaris; set-up: dose 10 mg/kg, route oral; conditions: plasma
Summary of the method: as §1

[14] = Cmax in rat at 100 mg/kg, po; type: ADME, organism-based; set-up: dose 100 mg/kg, route oral; conditions: in vivo
Summary of the method: as §2

[15] = test system: Mus musculus; assay: Toxicity in SCID mouse xenografted with human KARPAS299 cells expressing NPM-ALK assessed as effect on body weight at 10 to 30 mg/kg, po bid; type: organism-based, KARPAS-299; set-up: dose 10-30 mg/kg, route oral; conditions: in vivo
Summary of the method: (§4)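 Female SCID/beige mice (6–8 weeks), Karpas-299 cells implanted sc in left flank; at ~600 mm³ randomized (8–10/group), dosed orally in PEG400, 100 μL, b.i.d. for 12 days. Body weight every 2–3 days; plasma and tumor sampled 2 h after final dose, drug by LCMS/MS; Mann–Whitney rank sum statistics.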

[16] = Drug level in SCID/beige mouse tumor xenografted with human KARPAS299 cells expressing NPM-ALK at 10 mg/kg, po bid after 2 hrs post last dose by LC-MS/MS analysis; type: ADME, organism-based, Neoplasm, KARPAS-299; set-up: dose 10 mg/kg, route oral; conditions: read-out: Drug uptake
Summary of the method: (§5)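 Female SCID/beige mice, 6–8 weeks old, implanted sc in the left flank with exponentially growing Karpas-299 cells. At about 600 mm³ tumours, mice were randomized (8–10/group) and given PEG400 vehicle or compound orally b.i.d., 100 μL, for 12 days. Tumour volume (0.5236LW(L+W)/2) and body weight were recorded every 2–3 days; Mann–Whitney test. Plasma and tumour levels were measured by LC-MS/MS 2 h after the final dose, mean ± SEM.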

[17] = test system: Mus musculus; assay: Inhibition of NPM-ALK phosphorylation in human KARPAS299 cells xenografted in SCID mouse tumor at 30 mg/kg, po qd after 12 hrs by immunoblotting; type: functional; conditions: KARPAS-299, 12 h
Summary of the method: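 SCID mice bearing sc Karpas-299 xenografts received a single 30 mg/kg oral dose. Phospho- and total NPM-ALK in tumour samples were detected by immunoblotting, and relative NPM-ALK phosphorylation was calculated.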

[18] = Plasma concentration in SCID/beige mouse xenografted with human KARPAS299 cells expressing NPM-ALK at 10 mg/kg, po bid after 2 hrs post last dose by LC-MS/MS analysis; type: ADME, organism-based, KARPAS-299; set-up: dose 10 mg/kg, route oral
Summary of the method: as §4

[19] = molecular target: Ribosomal protein S6 kinase alpha-2 (Homo sapiens, UniProt Q15349); assay: Inhibition of human Rsk3
Sequence of Ribosomal protein S6 kinase alpha-2 (Q15349 whole entry): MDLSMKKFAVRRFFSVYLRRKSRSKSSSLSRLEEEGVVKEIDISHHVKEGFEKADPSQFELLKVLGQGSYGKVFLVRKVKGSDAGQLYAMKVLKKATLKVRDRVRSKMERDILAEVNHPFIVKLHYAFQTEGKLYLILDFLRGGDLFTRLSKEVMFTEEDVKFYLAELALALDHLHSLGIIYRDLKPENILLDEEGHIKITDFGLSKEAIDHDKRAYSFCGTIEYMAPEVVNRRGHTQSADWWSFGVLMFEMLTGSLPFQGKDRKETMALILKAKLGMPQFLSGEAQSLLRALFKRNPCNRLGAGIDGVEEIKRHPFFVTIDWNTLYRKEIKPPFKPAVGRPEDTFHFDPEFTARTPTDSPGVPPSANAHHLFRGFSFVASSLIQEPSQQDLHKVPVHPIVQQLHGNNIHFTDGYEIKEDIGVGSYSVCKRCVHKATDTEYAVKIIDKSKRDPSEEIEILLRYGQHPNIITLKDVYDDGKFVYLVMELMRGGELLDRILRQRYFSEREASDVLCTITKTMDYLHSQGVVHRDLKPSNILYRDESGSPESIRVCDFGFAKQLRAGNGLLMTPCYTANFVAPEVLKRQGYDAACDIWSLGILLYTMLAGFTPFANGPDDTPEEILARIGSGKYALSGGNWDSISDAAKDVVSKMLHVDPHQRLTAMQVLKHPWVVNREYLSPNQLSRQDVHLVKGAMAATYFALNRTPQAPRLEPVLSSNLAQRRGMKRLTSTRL
Summary of the method: as §3

[20] = AUC in Sprague-Dawley rat at 1 mg/kg, iv; type: ADME, organism-based; set-up: dose 1 mg/kg, route intravenous; conditions: plasma
Summary of the method: (§6)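 Rat PK. IV via the lateral tail vein, 1 mL/kg in 3% DMSO/30% Solutol/67% PBS, or oral gavage at 5 mL/kg in 40% HPβCD, after an overnight fast. Serial tail-vein blood was taken into heparin over 6 h. Plasma was acetonitrile-precipitated and analysed by LC-MS/MS. Parameters were noncompartmental, n = 3, mean ± SEM.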

[21] = molecular target: T1, Protein-tyrosine kinase 6 (Homo sapiens, UniProt Q13882); conditions: 1 uM
Target sequence in this assay (Q13882 whole entry, looked up): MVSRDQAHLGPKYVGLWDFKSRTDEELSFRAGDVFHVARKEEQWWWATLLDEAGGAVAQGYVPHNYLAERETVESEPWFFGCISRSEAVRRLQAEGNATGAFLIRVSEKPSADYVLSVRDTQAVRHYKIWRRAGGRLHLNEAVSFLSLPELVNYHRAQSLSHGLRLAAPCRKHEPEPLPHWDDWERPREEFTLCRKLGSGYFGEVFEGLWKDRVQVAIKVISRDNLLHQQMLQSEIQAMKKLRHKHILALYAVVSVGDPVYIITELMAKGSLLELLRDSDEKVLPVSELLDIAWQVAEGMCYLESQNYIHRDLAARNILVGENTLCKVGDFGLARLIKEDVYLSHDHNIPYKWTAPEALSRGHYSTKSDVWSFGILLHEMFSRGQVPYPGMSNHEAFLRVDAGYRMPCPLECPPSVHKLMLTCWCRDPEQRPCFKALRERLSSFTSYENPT

[22] = Cmax in rat at 30 mg/kg, po; type: ADME, organism-based; set-up: dose 30 mg/kg, route oral; conditions: in vivo
Summary of the method: as §2

[23] = AUC (0 to 12 hrs) in rat 30 mg/kg, po; type: ADME, organism-based; set-up: time < 12 hr, dose 30 mg/kg, route oral; conditions: plasma
Summary of the method: as §2

[24] = Cmax in cynomolgus monkey at 10 mg/kg, po; type: ADME, organism-based, Macaca fascicularis; set-up: dose 10 mg/kg, route oral; conditions: in vivo
Summary of the method: as §1

[25] = molecular target: Tyrosine-protein kinase Fer (Homo sapiens, UniProt P16591); conditions: 1 uM
Sequence of Tyrosine-protein kinase Fer (P16591 whole entry, looked up): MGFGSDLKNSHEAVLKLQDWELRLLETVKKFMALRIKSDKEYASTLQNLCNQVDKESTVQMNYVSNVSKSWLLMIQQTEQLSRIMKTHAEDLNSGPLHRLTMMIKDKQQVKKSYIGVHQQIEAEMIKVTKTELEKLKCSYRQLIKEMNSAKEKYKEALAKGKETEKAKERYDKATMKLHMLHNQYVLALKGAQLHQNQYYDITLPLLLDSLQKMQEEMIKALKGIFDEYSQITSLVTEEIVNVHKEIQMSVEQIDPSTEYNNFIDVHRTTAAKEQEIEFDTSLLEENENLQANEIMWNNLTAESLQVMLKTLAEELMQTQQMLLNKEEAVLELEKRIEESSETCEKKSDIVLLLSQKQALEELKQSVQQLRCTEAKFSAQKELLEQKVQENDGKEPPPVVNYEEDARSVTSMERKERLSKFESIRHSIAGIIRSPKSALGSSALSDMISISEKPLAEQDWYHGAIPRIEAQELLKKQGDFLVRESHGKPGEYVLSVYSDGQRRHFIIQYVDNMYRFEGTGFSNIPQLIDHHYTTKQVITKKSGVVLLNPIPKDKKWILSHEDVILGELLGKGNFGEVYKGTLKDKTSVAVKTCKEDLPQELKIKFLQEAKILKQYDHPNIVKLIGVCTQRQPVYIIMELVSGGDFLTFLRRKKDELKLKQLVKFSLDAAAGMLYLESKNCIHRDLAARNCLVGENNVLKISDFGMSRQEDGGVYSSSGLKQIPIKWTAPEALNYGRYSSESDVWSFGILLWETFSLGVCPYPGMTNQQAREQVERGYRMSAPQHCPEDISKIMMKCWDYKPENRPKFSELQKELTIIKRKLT

[26] = AUC in Beagle dog at 1 mg/kg, iv; type: ADME, organism-based, Canis lupus familiaris; set-up: dose 1 mg/kg, route intravenous; conditions: plasma
Summary of the method: as §1

[27] = AUC in CD-1 mouse at 1 mg/kg, iv; type: ADME, organism-based; set-up: dose 1 mg/kg, route intravenous; conditions: plasma
Summary of the method: (§7)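 Mouse PK. IV via the lateral tail vein in 3% DMSO/30% Solutol/67% PBS, or oral gavage in 100% PEG400, 100 μL dose volume, after an overnight fast. Trunk blood was taken from three mice per time point over 6 h. Plasma was acetonitrile-precipitated and analysed by LC-MS/MS. Parameters were derived noncompartmentally.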

[28] = Half life in Sprague-Dawley rat at 1 mg/kg, iv; type: ADME, organism-based; set-up: dose 1 mg/kg, route intravenous; conditions: in vivo
Summary of the method: as §6

[29] = Half life in SCID mouse at 10 mg/kg, po; type: ADME, organism-based; set-up: dose 10 mg/kg, route oral; conditions: in vivo
Summary of the method: as §7

[30] = molecular target: Tyrosine-protein kinase Fes/Fps (Homo sapiens, UniProt P07332); conditions: 1 uM
[31] = test system: KARPAS-299; assay: Antitumor activity against human KARPAS299 cells expressing NPM-ALK xenografted in SCID mouse assessed as tumor regression administered as po bid for 12 days; type: functional, organism-based
Summary of the method: as §5

[32] = molecular target: T1, Protein-tyrosine kinase 6; assay: Inhibition of human BRK
Target sequence in this assay (Q13882 whole entry): as the sequence (Q13882 whole entry, looked up) above

Sequence of Activated CDC42 kinase 1 (Q07912 whole entry, looked up): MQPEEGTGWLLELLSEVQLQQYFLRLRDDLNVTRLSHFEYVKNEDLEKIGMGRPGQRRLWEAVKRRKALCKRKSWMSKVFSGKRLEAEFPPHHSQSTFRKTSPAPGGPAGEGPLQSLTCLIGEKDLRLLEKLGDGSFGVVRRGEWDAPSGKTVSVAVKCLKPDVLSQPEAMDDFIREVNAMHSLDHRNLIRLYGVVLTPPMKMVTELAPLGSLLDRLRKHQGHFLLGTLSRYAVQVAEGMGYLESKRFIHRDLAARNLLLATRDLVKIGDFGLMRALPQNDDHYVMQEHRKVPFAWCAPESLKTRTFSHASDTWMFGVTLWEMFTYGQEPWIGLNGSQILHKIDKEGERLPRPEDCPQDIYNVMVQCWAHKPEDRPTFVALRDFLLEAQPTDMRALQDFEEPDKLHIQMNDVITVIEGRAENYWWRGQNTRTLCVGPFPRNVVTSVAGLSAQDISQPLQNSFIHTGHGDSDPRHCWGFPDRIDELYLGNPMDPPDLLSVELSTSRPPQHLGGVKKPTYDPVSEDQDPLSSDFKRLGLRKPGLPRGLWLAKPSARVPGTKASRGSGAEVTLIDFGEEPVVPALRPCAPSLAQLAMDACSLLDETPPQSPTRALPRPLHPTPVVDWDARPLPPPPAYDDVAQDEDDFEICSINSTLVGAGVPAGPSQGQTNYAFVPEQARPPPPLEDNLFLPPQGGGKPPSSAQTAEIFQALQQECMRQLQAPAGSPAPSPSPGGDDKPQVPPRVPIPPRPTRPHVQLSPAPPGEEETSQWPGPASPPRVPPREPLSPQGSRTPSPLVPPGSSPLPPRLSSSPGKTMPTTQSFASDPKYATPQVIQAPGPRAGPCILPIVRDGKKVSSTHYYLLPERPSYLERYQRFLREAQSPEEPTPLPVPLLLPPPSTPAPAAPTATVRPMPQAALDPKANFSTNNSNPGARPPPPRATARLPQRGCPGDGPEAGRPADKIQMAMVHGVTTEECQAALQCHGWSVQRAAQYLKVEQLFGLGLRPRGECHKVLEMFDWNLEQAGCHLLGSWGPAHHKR

inhibition [1]: > 90%
half-life [2]: 1.2 h
concentration at 24 h [3]: 100 ng/g
Tmax [5]: 0.25 h
AUC(0-t) at 12 h [6]: 38200 ng·h/mL
pIC50 [7]: 7.21
concentration at 6 h [8]: 2870 ng/g
pIC50 [9]: 6.95
pIC50 [10]: 7.06
concentration at 12 h [11]: 1460 ng/g
AUC [13]: 2130 ng·h/mL
Cmax [14]: 3050 ng/mL
concentration at 2 h [16]: 686 ng/g
concentration at 2 h [18]: 1960 ng/mL
pIC50 [19]: 8.15
AUC [20]: 989 ng·h/mL
inhibition [21]: > 90%
Cmax [22]: 1010 ng/mL
AUC(0-t) at 12 h [23]: 10900 ng·h/mL
Cmax [24]: 170 ng/mL
inhibition [25]: > 90%
AUC [26]: 409 ng·h/mL
AUC [27]: 584 ng·h/mL
half-life [28]: 0.9 h
half-life [29]: 1.8 h
inhibition [30]: > 90%
pIC50 [32]: 7.14
SMILES: COc1c(Nc2ncc(Cl)c(N[C@H]3[C@@H](C(N)=O)[C@@H]4C=C[C@H]3C4)n2)ccc2c1CC[C@@H](N1CCOCC1)CC2
growth inhibition (GI) [4]: Active
growth inhibition (GI) [12]: Active
Activity [15]: Non-toxic
inhibition in vivo at 30 mg/kg [17]: > 90%
Activity [31]: Dose-dependent effect

From ChEMBL document CHEMBL2062375, “Discovery of an orally efficacious inhibitor of anaplastic lymphoma kinase” (J Med Chem, 2012)
